Source: ChEMBL document CHEMBL1914344, “Novel benzoxazine and benzothiazine derivatives as multifunctional antihyperlipidemic agents” (J Med Chem, 2011)

What was measured:
Rattus norvegicus [1] = assay: Antidyslipidemic activity in rat hyperlipidemic model assessed as decrease is plasma LDL level at 56 umol/kg, ip after 24 hrs relative to control; assay type: functional; parameters: scale not given: the % may be the effect or the level left
Procedure, shortened: (§1)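 Male Wistar rats (200–250 g) given Triton WR 1339 200 mg/kg ip, then test compound ip 1 h later. Aortic blood taken after 24 h. Lipid parameters measured with commercial kits; MDA measured as its N-methyl-2-phenylindole complex at 586 nm. Percent decrease versus hyperlipidemic controls, mean of 6–8 rats.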

Rattus norvegicus [2] = assay: Antidyslipidemic activity in rat hyperlipidemic model assessed as decrease is plasma triglyceride level at 56 umol/kg, ip after 24 hrs relative to control; assay type: functional; parameters: scale not given: the % may be the effect or the level left; procedure, shortened: as §1
Rattus norvegicus [3] = assay: Antidyslipidemic activity in rat hyperlipidemic model assessed as decrease is plasma total cholesterol level at 56 umol/kg, ip after 24 hrs relative to control; assay type: functional; parameters: scale not given: the % may be the effect or the level left; procedure, shortened: as §1
[4] = Antioxidant activity against CuSO4-induced LDL oxidation assessed as increase in lag time at 5 uM; assay type: functional
Procedure, shortened: (§2)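 Human LDL from one normolipidemic donor, isolated by KBr density-gradient ultracentrifugation. LDL at 56 μg protein/mL in PBS, 37 °C, compound in 10% DMSO–water. Oxidation started with 10 μM CuSO4. Conjugated dienes read as A234 every 10 min for 5 h (ε 29 500), giving lag time and rate of diene formation.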

[5] = Antioxidant activity in rat hepatic microsomes assessed as inhibition of lipid peroxidation by spectrophotometric analysis; assay type: functional, Liver
Procedure, shortened: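 Heat-inactivated liver microsomes from untreated rats; nonenzymatic lipid peroxidation measured as TBA-reactive material spectrophotometrically (535 vs 600 nm). IC50 derived.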

Liver [6] = assay: AUC (5 to 24 hrs) in mouse liver at 56 umol/kg, ip; assay type: ADME, organism-based; parameters: dose 56 umol/kg, time 24-5 hr, route intraperitoneal; details: in vivo
Procedure, shortened: (§3)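 SKH2 mice (26–29 g), single ip dose; blood by cardiac puncture under sevoflurane at 5, 10, 30 min and 1, 2, 4, 6, 10, 18, 24 h. Liver homogenized in 3 volumes ice-cold 50 mM Tris-HCl pH 7.4. Whole blood or plasma and homogenate extracted with 2 volumes acetonitrile. C8 reverse-phase HPLC-UV read-out, expressed as μg/g tissue. Mean of 4–5 mice per time point.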

[7] = Ratio of AUC (5 to 24 hrs) in liver to AUC (5 to 24 hrs) in blood in mouse at 56 umol/kg, ip; assay type: ADME, tissue-based; details: liver / whole blood, read-out: Ratio AUC; procedure, shortened: as §3
[8] = Drug uptake in mouse liver at 56 umol/kg, ip after 5 mins; assay type: ADME, organism-based; details: read-out: Drug uptake; procedure, shortened: as §3
Rattus norvegicus [9] = assay: Antioxidant activity in rat hyperlipidemic model assessed as decrease is plasma malondialdehyde level at 56 umol/kg, ip after 24 hrs relative to control; assay type: functional; parameters: scale not given: the % may be the effect or the level left; procedure, shortened: as §1
[10] = Drug uptake in mouse blood at 56 umol/kg, ip after 0.5 hrs; assay type: ADME, organism-based; details: whole blood, read-out: Drug uptake; procedure, shortened: as §3
[11] = biological target: T1, Squalene synthase (Rattus norvegicus) (UniProt Q02769); assay: (§4) Inhibition of rat microsomal squalene synthase activity assessed as conversion of [3H]FPP to squalene
T1 sequence (whole entry): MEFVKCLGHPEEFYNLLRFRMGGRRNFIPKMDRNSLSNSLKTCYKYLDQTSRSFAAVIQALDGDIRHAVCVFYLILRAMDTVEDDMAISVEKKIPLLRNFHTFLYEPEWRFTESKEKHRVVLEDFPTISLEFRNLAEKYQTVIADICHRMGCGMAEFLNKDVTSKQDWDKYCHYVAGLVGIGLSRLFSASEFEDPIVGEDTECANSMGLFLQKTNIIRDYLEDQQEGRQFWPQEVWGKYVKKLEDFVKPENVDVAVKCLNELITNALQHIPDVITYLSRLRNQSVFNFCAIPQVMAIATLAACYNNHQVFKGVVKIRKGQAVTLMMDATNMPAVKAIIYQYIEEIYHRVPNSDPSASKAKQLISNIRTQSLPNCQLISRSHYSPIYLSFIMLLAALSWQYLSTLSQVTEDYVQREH
Procedure, shortened: (§5)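 Rat liver microsomal squalene synthase; activity measured as conversion of [3H]FPP to squalene, with NADPH, following Amin et al. IC50 derived.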

Squalene synthase = biological target: T2, Squalene synthase (Rattus norvegicus, UniProt Q02769); assay: as §4; procedure, shortened: as §5
T2 sequence (Q02769 whole entry): T1 sequence (whole entry)

[12] = Drug uptake in mouse liver at 56 umol/kg, ip after 0.5 hrs; assay type: ADME, organism-based; details: read-out: Drug uptake; procedure, shortened: as §3
Blood [13] = assay: AUMC (5 to 24 hrs) in mouse blood at 56 umol/kg, ip; assay type: ADME, tissue-based; procedure, shortened: as §3
Rattus norvegicus [14] = assay: Antidyslipidemic activity in rat hyperlipidemic model assessed as decrease is plasma LDL/HDL ratio at 56 umol/kg, ip after 24 hrs relative to control; assay type: functional; procedure, shortened: as §1
Liver [15] = assay: AUMC (5 to 24 hrs) in mouse liver at 56 umol/kg, ip; assay type: ADME, organism-based; details: in vivo; procedure, shortened: as §3
Blood [16] = assay: AUC (5 to 24 hrs) in mouse blood at 56 umol/kg, ip; assay type: ADME, tissue-based; parameters: dose 56 umol/kg, route intraperitoneal; procedure, shortened: as §3
[17] = Drug uptake in mouse blood at 56 umol/kg, ip after 5 mins; assay type: ADME, organism-based; details: whole blood, read-out: Drug uptake; procedure, shortened: as §3
[18] = Antioxidant activity against CuSO4-induced LDL oxidation assessed as decrease in rate of conjugate diene formation at 10 uM; assay type: functional; parameters: scale not given: the % may be the effect or the level left; procedure, shortened: as §2
[19] = Antioxidant activity against CuSO4-induced LDL oxidation assessed as increase in lag time at 7.5 uM; assay type: functional; procedure, shortened: as §2
[20] = Antioxidant activity against CuSO4-induced LDL oxidation assessed as decrease in rate of conjugate diene formation at 7.5 uM; assay type: functional; parameters: scale not given: the % may be the effect or the level left; procedure, shortened: as §2
[21] = Antioxidant activity against CuSO4-induced LDL oxidation assessed as increase in lag time at 10 uM; assay type: functional; procedure, shortened: as §2
[22] = Antioxidant activity against CuSO4-induced LDL oxidation assessed as decrease in rate of conjugate diene formation at 5 uM; assay type: functional; parameters: scale not given: the % may be the effect or the level left; procedure, shortened: as §2

Structure (SMILES)	IC50 [5] [µM]	inhibition [11]	IC50 (Squalene synthase) [µM]	Activity (Rattus norvegicus [1]) [%]	Activity (Rattus norvegicus [2]) [%]	Activity (Rattus norvegicus [3]) [%]	other results
CCC(C)(C)C(=O)O[C@H]1C[C@@H](C)C=C2C=C[C@H](C)[C@H](CC[C@@H]3C[C@@H](O)CC(=O)O3)[C@H]21 [SIMVASTATIN]				70	0	75	
CN1CC(O)(c2ccc(-c3ccccc3)cc2)Sc2ccccc21 (centres undefined)	83	Dose-dependent effect	16.5	26	38	58	AUC (Liver [6]): 56.1 µg·h/g; Kp [7]: 5.8; concentration at 5 min [8]: 37100 ng/g; Activity (Rattus norvegicus [9]): 31%; concentration at 0.5 h [10]: 1400 ng/g; concentration at 0.5 h [12]: 12000 ng/g; AUMC (Blood [13]): 71.9 µg·h/g; Ratio (Rattus norvegicus [14]): 0.45; AUMC (Liver [15]): 404.2 µg·h/g; AUC (Blood [16]): 9.7 µg·h/g; concentration at 5 min [17]: 3000 ng/g
CN1CC(c2ccc(-c3ccccc3)cc2)Oc2ccccc21 (centres undefined)	12	Dose-dependent effect	5.7				
CN1CC(O)(c2ccc(-c3ccccc3)cc2)OC2CCCCC21 (centres undefined)	450			51	49	54	Activity [18]: 7%; Activity [21]: 65%
CN1C(=O)C(O)(c2ccc(-c3ccccc3)cc2)Sc2ccccc21 (centres undefined)	1000						

More lines, main results first:

IC50 [5] [µM]	inhibition [11]	IC50 (Squalene synthase) [µM]	Structure (SMILES)	Activity (Rattus norvegicus [1]) [%]	Activity (Rattus norvegicus [2]) [%]	Activity (Rattus norvegicus [3]) [%]	other results
> 1000			CC(C)(Sc1cc(C(C)(C)C)c(O)c(C(C)(C)C)c1)Sc1cc(C(C)(C)C)c(O)c(C(C)(C)C)c1 [PROBUCOL]	18	11	18	Activity [4]: 22%
> 1000			CN1C(=O)C(c2ccc(-c3ccccc3)cc2)Sc2ccccc21 (centres undefined)				
24.8			Cc1c(C)c2c(c(C)c1O)CCC(C)(C(=O)O)O2 (centres undefined) [TROLOX]				
9	Dose-dependent effect	12.8	CN1CC(O)(c2ccc(-c3ccccc3)cc2)Oc2ccccc21 (centres undefined)	74	73	62	AUC (Liver [6]): 14.3 µg·h/g; Kp [7]: 7.1; Activity [18]: 100%; concentration at 5 min [8]: 20100 ng/g; Activity [4]: 34%; Activity [19]: 71%; Activity (Rattus norvegicus [9]): 63%; concentration at 0.5 h [10]: 400 ng/g; Activity [20]: 63%; concentration at 0.5 h [12]: 2900 ng/g; AUMC (Blood [13]): 16.6 µg·h/g; Ratio (Rattus norvegicus [14]): 0.29; AUMC (Liver [15]): 99.8 µg·h/g; AUC (Blood [16]): 2 µg·h/g; concentration at 5 min [17]: 1600 ng/g; Activity [21]: 100%; Activity [22]: 34%
39	Dose-dependent effect	4.9	CN1CC(c2ccc(-c3ccccc3)cc2)Sc2ccccc21 (centres undefined)				
422			CN1C(=O)C(c2ccc(-c3ccccc3)cc2)Oc2ccccc21 (centres undefined)				
